The text below walks through data of the EternaBench riboswitch data.

The series relates to MS2 coat protein. Kind of series: apparent Kd, MS2 coat protein; higher = weaker binding; RNA-MaP array; FMN 200 µM where present. The method in brief: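 SNAP-549-labelled MS2 coat protein, doubled from 0.7 or 1.5 nM to 3 µM, was titrated over designs transcribed by stalled E. coli RNA polymerase on Illumina sequencing-chip clusters. Titrations were run without and then with constant ligand in 100 mM Tris-HCl pH 7.5, 80 mM KCl, 4 mM MgCl2, BSA, DTT, yeast tRNA and Tween-20. The apparent Kd is the median of filtered per-cluster fits to green signal normalised to red-channel RNA signal and control-cluster median Fmax.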

[1] abbreviates: designed as: ON switch for flavin mononucleotide, no ligand.
Where [2] appears, read: ligand present: flavin mononucleotide, designed as: ON switch for flavin mononucleotide.
The mark [3] stands for this setting: designed as: OFF switch for flavin mononucleotide, no ligand.
Where [4] appears, read: ligand present: flavin mononucleotide, designed as: OFF switch for flavin mononucleotide.

Regarding “AGCUACGUUUCGUAGCAGCUAGGUGAGGAUAUUCAAAUUUUCACAUGAGGAUCACCCAUGUAUGUGAAGAAGGCGCCUAGAAAG”, the “apparent Kd” value reads like this: under setting [1], 9.58 nM; under setting [2], 5.44 nM.
“GUGUCGGGAGGAUAUGCGUGGAUUGUUCUCGUAUGGUGUCUACAUGAGGAUCACCCAUGUAGAAGGUCUGGCGC”: the “apparent Kd” value runs as follows: under setting [3], 20.8 nM; under setting [4], 61.1 nM.
For “GCUCUUGUCAAGAAGGGCUCGCGGUACGCUGCAGCAGGAUAUUGACAUGAGGAUCACCCAUGUCGACCGGAACAUCUUUGAGGG”, the “apparent Kd” value by setting is: under setting [3], 13.3 nM; under setting [4], 134 nM.
In the case of “UGGUACAUGGGAGGAUAUGGGUUGAUAACAUGAGGAUCACCCAUGUUAAAUAUGCCUCAUGGCAACUAGAAGGCCCAUGUACCU”, the “apparent Kd” value is 463 nM under setting [1] and 95.1 nM under setting [2].
Regarding “UUUACUUACGAAGGAUAUGGUUACAUGAGGAUCACCCAUGUAUGUAUAUUGAUCUAGUAUUUUAACCAGAAGGUCGUGAUUUUU”, the “apparent Kd” value turned out to be 34.4 nM under setting [3] and 46.6 nM under setting [4].
With “GGUACUCAAAGAGUACUGAGUCGAACAUGAGGAUCACCCAUGUAGGAUAUGCGAGUUUUGAAUUUGCAGAAGGACAUUUUUAGC”, the “apparent Kd” value was found to be 8.88 nM under setting [3] and 9.59 nM under setting [4].
As for “CAAAAGCGAGGAUAUACAUGAGGAUCACCCAUGUGGCAGCCAUGUAGGAGUGACGUCGGUAGAAGGCGCACCCU”, the “apparent Kd” value is 99.8 nM under setting [3] and 141 nM under setting [4].
The corresponding values for “UGUGUCUGUAGAGGAUAUCCGGGCGUUCUGCUAGGAGAAGGCUGCAACACAUGAGGAUCACCCAUGUAGGUUGUGUCUCUCUAC” are 4.82 nM and 9.87 nM.
As to “GUGCCUCAGAACAUGAGGAUCACCCAUGUGCUGCGGGCACCGUAGGAUAUGAUGGUACGCUACCAUCAGAAGGAUGAUGGUACC”, the “apparent Kd” value is, setting by setting: under setting [1], 4.83 nM; under setting [2], 4.92 nM.
Consider “ACGUUUUAUGCAGGAUAUUGACUUAUAUUUAAACAAGAAGGGCAUUACAUGAGGAUCACCCAUGUUAUCAUGGUAUUUAAGUUC”, for which the “apparent Kd” value came to 40 nM under setting [3] and 60.4 nM under setting [4].
Take “AAUGUUGGAGGAUAUACGCGAGUGCUCAGUUGGCCCGGUCGACAUGAGGAUCACCCAUGUAGAAGGCCGACGCU”: the “apparent Kd” value runs as follows: under setting [3], 14.4 nM; under setting [4], 16.9 nM.
“CACACAUGAGGAUCACCCAUGUCGUGGGCGGAAAACUGUGCACAGGAUAUGGUGAAGGCAACUCACCAGAAGGGUGGUCAGGGA”: the “apparent Kd” value came to 113 nM under setting [1] and 55 nM under setting [2].
As to “GAGUUUACGUUUGACACUUAGCGAGAGGAUAUGGAAAACAAGACAUGAGGAUCACCCAUGUACUAUCAGAAGGCUCGAGUACGA”, the “apparent Kd” value under setting [1] was determined as 8.92 nM and the “apparent Kd” value under setting [2] amounted to 5.69 nM.
In the case of “UUAAUCAUGUAGAAGGACGGAUAUUAAGAGUACGUAGGAUAUACAGCAGACAUGAGGAUCACCCAUGUGAACAUGGUACAUAGG”, the “apparent Kd” value was determined as 180 nM under setting [3] and 55 nM under setting [4].
For “AAAUCGAGGUAACUCGCUAUCACACCAGAAGGGACGGAGGCACAUGAGGAUCACCCAUGUCCUAGUCAGGAUAUGGGUGAGUGG”, the “apparent Kd” value reads like this: under setting [1], 25.6 nM; under setting [2], 4.96 nM.
Regarding “AAAUCAGUAGGAUAUACGAUUUUAUACUAGAUAGAGGAACCACAUGAGGAUCACCCAUGUAGAAGGACUAGAUA”, the “apparent Kd” value under setting [3] turned out to be 14.6 nM and the “apparent Kd” value under setting [4] amounted to 14.9 nM.
For “ACAUGAGGAUCACCCAUGUUAAAUUAGGAUAUUUGACUGCACAUGAGGUUCACCCAUGUUCUACCGAAGAAGGGAUUAAUAAUU”, the “apparent Kd” value is, setting by setting: under setting [1], 50 nM; under setting [2], 49.8 nM.
Take “UUCAAAUUCGUAGGAUAUGUAUAAAUUUUCUACAUGAGGAUCACCCAUGUUACCAUUUUAAAUUGACAGAAGGACGUAAUCUAA”: the “apparent Kd” value runs as follows: under setting [1], 22.5 nM; under setting [2], 8.74 nM.
“AUCAUGUAAGGAUAUCUGACAUGUGACGAAAGUCACUGUUCAGAGAAGGUACAUGAGGAUCACCCAUGUAGAAC”: the “apparent Kd” value was 72.2 nM under setting [3] and 133 nM under setting [4].
For the sequence “GUCGUACAAGGAUAUACGGUGAGCUGUGAGUUAUCUGGGACACAUGAGGAUCACCCAUGUAGAAGGUGUCGACA”, the “apparent Kd” value under setting [3] came to 310 nM and the “apparent Kd” value under setting [4] came out at 470 nM.
“CGUUAUUCAGGAUAUGGCGUGUUAUACAUGAGGAUCACCCAUGUAGAUCCUGGUUAGGCCUCAGAAGGGAAUGUUC”: the “apparent Kd” value was 43.7 nM under setting [3] and 37.8 nM under setting [4].
“GCACUGGAUGUAGGAUAUCAGGACGAUAAGUCCUGAGAAGGACAUGAGGAUCACCCAUGUAAACCUCACCAGUGCUAUAAUAUA”: the “apparent Kd” value under setting [3] was determined as 15.5 nM and the “apparent Kd” value under setting [4] amounted to 21.1 nM.
“GGUGUGGCAUGAGGAUAUGGUCAGCUUUGCUGACCAGAAGGCAUGUCAAUAGACAUGAGGAUCACCCAUGUAGUUAACACACCA”: the “apparent Kd” value runs as follows: under setting [1], 557 nM; under setting [2], 42.4 nM.
Taken in the same sequence, the figures for “CGUAACUGCAUAGGAUAUUGAUACAUGAGGAUCACCCAUGUUUUUCGGAUUAGAUAUAUACUAAGCAAGAAGGAUGGAGUUACG” were 7.83 nM and 5.26 nM.
As for “UGGUCACAUGAGGAUCACCCAUGUCAGGAUAUCUACAUUGAAGCCUCGGCUUCAAUGUAGAGAAGGGAUAUAAU”, the “apparent Kd” value came out at 65.5 nM under setting [3] and 148 nM under setting [4].
On to “CUGAAUCGAGGAUAUUGUACUGCUGACAUGAGGAUCACCCAUGUAUGUUAACUCGGCCGUCGAGAAGGCGAACAUA”, for which the “apparent Kd” value runs as follows: under setting [3], 27.6 nM; under setting [4], 18 nM.
The corresponding values for “GGAUAGUACAGAGGAUAUACGUGCUAGAGAUACUAGCAAAAUUUCCUCACAUGAGGAUCACCCAUGUAGAAGGCUGUCCUAUCG” are 5.94 nM and 51.8 nM.
Regarding “UUCGCUAAGGUGUAGCGAGACAUGCAAGAAGGGUGAAGAACAUGAGGAUCACCCAUGUAGACGGUACAGGAUAUUGAUUGACGA”, the “apparent Kd” value under setting [1] worked out at 128 nM and the “apparent Kd” value under setting [2] amounted to 89.3 nM.
On to “AGCUAGUCAGGAUAUACAAACAUGUCGAGAGACGUGAAGGGACAUGAGGAUCACCCAUGUAGAAGGGACUAGCA”, for which the “apparent Kd” value stood at 59 nM under setting [3] and 234 nM under setting [4].
With “AAAUAACAUGAGGAUCACCCAUGUGCUGGAUAUGCAGGAUAUGGGCGGCGGGAGCGCGGCCCAGAAGGGCAGCUCC”, the “apparent Kd” value was found to be 100 nM under setting [1] and 113 nM under setting [2].
For the sequence “UAUAUAUAGUAAGGAUAUGUAUAUAUUCUAUAAACAGAAGGUACUGACAUGAGGAUCACCCAUGUUUUAGUGUGGGCAUGUAGA”, the “apparent Kd” value came out at 33.9 nM under setting [3] and 30.5 nM under setting [4].
The corresponding values for “UAAGCCGGGUCUGCAUGAGCUUACAUGAGGAUCACCCAUGUAAGAAGGGACGCUACGUUAAAGUGUCAGGAUAUUGCGAACGGG” are 5.26 nM and 5.73 nM.
Regarding “UGGUUGUGUGUUAGGAUAUGGUUUGGUGUUUCGGGCUAGAAGGGACAUGAGGAUCACCCAUGUGGCUGGCGGGU”, the “apparent Kd” value runs as follows: under setting [3], 72.6 nM; under setting [4], 58.1 nM.
In the case of “CGUAGUUGGUAAGGAUAUCCUACACUGUUCUGACCCGUGCAAGCUACAUGAGGAUCACCCAUGUGGGAGAAGGUGCGUCAACGC”, the “apparent Kd” value was 18.4 nM under setting [3] and 19.6 nM under setting [4].
For “GAGCAGGUAAUAAAGUAGAAAUACAUGAGGAUCACCCAUGUAUAGGAUAUCGUCAGGAAUACUGACGAGAAGGAUACAUCCUGC”, the “apparent Kd” value under setting [3] was found to be 14.2 nM and the “apparent Kd” value under setting [4] was found to be 18.1 nM.
As for “UUCGAGUUGCAAGGAUAUCUUAUUUAGAUUUUAAGAGAAGGUGCUUCACAGCUACAUGAGGAUCACCCAUGUCUUUCUUCUUAU”, the “apparent Kd” value is, setting by setting: under setting [1], 29.7 nM; under setting [2], 23.7 nM.
